The source made the active and inactive calls. No cut-off for these calls is given here.
Assays:
HBE = test: Antiinflammatory activity in HBE cells assessed as effect on LPS/IFNgamma-induced IL-1beta gene expression at 2 uM […] by RT-qPCR analysis; format: functional, cell-based; settings: Homo sapiens
How it was run: (§1)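 HBE cells (passage 73–103) or immortalized hASM cells (2–3 donors, passage 27–35), serum-starved. Then 2 μM RGFP966 for 20 h, with LPS/IFNγ for the last 4 h. Total RNA isolated; RT-qPCR by 2−ΔΔCt, fold change versus LPS/IFNγ control. Mean ± SD of 3–5 independent experiments.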

HASMC = test: Antiinflammatory activity in HASMC cells assessed as effect on LPS/IFNgamma-induced IL-6 gene expression at 2 uM […] and measured after 4 hrs by RT-qPCR analysis; format: functional, cell-based; settings: Homo sapiens; how it was run: as §1

Nc1cc(F)ccc1NC(=O)/C=C/c1cnn(C/C=C/c2ccccc2)c1
Activity (HBE): inactive
Activity (HASMC): inactive

Source: ChEMBL document CHEMBL5653624 (Biochem Pharmacol, 2016)
